Results as given in ChEMBL document CHEMBL1125520, “Improved brain delivery of AZT using a glycosyl phosphotriester prodrug” (1992).

Legend:
[1] = system: Mus musculus; assay: In Vivo detection in Mice plasma after oral administration of 41.63 mg/kg detected in the form of AZT after 8 hr; type: functional, organism-based; parameters: dose 41.63 mg/kg
[2] = system: Mus musculus; assay: In Vivo detection in Mice plasma after oral administration of 41.63 mg/kg detected in the form of AZT 5`-P after 1 hr; type: functional, organism-based; parameters: dose 41.63 mg/kg
[3] = system: Mus musculus; assay: In Vivo detection in Mice brains after oral administration of 41.63 mg/kg detected in the form of AZT after 4 hr; type: functional
[4] = system: Mus musculus; assay: In Vivo detection in Mice plasma after oral administration of 41.63 mg/kg detected in the form of AZT phosphodiester 2 after 2 hr; type: functional, organism-based; parameters: dose 41.63 mg/kg
[5] = system: Mus musculus; assay: In Vivo detection of total AZT in Mice plasma after oral administration of 41.63 mg/kg after 24 hr; type: functional, organism-based; parameters: dose 41.63 mg/kg
Procedure, shortened: (§1)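 Male Swiss mice (18–20 g, six weeks old) given the test substance or vehicle ([…]) by gavage as a 3 mM solution (1.5 µmol/mouse). Aortic blood was collected into heparinized tubes at 0.5–48 h and centrifuged at 13000g for 10 min. Plasma was stored at -22 °C and analysed by HPLC. Three mice were used per time point, in triplicate. Values were not corrected for recovery.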

[6] = system: Mus musculus; assay: In Vivo detection in Mice plasma after oral administration of 41.63 mg/kg detected in the form of AZT 5`-P after 0.5 hr; type: functional, organism-based; parameters: dose 41.63 mg/kg
[7] = system: Mus musculus; assay: In Vivo detection of total AZT in Mice plasma after oral administration of 41.63 mg/kg after 48 hr; type: functional, organism-based; parameters: dose 41.63 mg/kg; procedure, shortened: as §1
[8] = system: Mus musculus; assay: In Vivo detection in Mice plasma after oral administration of 41.63 mg/kg detected in the form of AZT 5`-P after 2 hr; type: functional, organism-based; parameters: dose 41.63 mg/kg
[9] = system: Mus musculus; assay: In Vivo detection of total AZT in Mice plasma after oral administration of 41.63 mg/kg after 8 hr; type: functional, organism-based; parameters: dose 41.63 mg/kg; procedure, shortened: as §1
[10] = system: Mus musculus; assay: In Vivo detection in Mice brains after oral administration of 41.63 mg/kg detected in the form of AZT after 2 hr; type: functional
[11] = system: Mus musculus; assay: In Vivo detection in Mice brains after oral administration of 41.63 mg/kg detected in the form of AZT 5`-P after 8 hr; type: functional
[12] = system: Mus musculus; assay: In Vivo detection in Mice plasma after oral administration of 41.63 mg/kg detected in the form of AZT phosphodiester 2 after 4 hr; type: functional, organism-based; parameters: dose 41.63 mg/kg
[13] = system: Mus musculus; assay: In Vivo detection of total AZT in Mice brains after oral administration of 41.63 mg/kg after 1 hr; type: functional
Procedure, shortened: (§2)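 Male Swiss mice (18–20 g) dosed orally with a 3 mM solution in […] vehicle; decapitated at 0.5–48 h. Brains were homogenized in acetonitrile-water (3:1), centrifuged at 6000g for 40 min at 4 °C, lyophilized, redissolved in water and filtered (0.45 µm). Reversed-phase C18 column-switching HPLC with diode-array detection; standard spiking; vehicle-fed controls. Three mice per point, triplicates.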

[14] = system: Mus musculus; assay: In Vivo detection in Mice brains after oral administration of 41.63 mg/kg detected in the form of AZT after 1 hr; type: functional
[15] = system: Mus musculus; assay: In Vivo detection of total AZT in Mice brains after oral administration of 41.63 mg/kg after 0.5 hr; type: functional; procedure, shortened: as §2
[16] = system: Mus musculus; assay: In Vivo detection in Mice brains after oral administration of 41.63 mg/kg detected in the form of AZT 5`-P after 24 hr; type: functional
[17] = system: Mus musculus; assay: In Vivo detection in Mice brains after oral administration of 41.63 mg/kg detected in the form of AZT phosphodiester 2 after 2 hr; type: functional
[18] = system: Mus musculus; assay: In Vivo detection in Mice brains after oral administration of 58.33 mg/kg detected in the form of AZT phosphodiester 3 after 4 hr; type: functional
[19] = system: Mus musculus; assay: In Vivo detection in Mice plasma after oral administration of 58.33 mg/kg detected in the form of AZT after 1 hr; type: functional, organism-based; parameters: dose 58.33 mg/kg
[20] = system: Mus musculus; assay: In Vivo detection in Mice brains after oral administration of 58.33 mg/kg detected in the form of AZT after 8 hr; type: functional
[21] = system: Mus musculus; assay: In Vivo detection in Mice plasma after oral administration of 58.33 mg/kg detected in the form of AZT 5`-P after 24 hr; type: functional, organism-based; parameters: dose 58.33 mg/kg
[22] = system: Mus musculus; assay: In Vivo detection of total AZT in Mice brains after oral administration of 58.33 mg/kg after 4 hr; type: functional; procedure, shortened: as §2
[23] = system: Mus musculus; assay: In Vivo detection in Mice brains after oral administration of 58.33 mg/kg detected in the form of AZT 5`-P after 0.5 hr; type: functional
[24] = system: Mus musculus; assay: In Vivo detection in Mice brains after oral administration of 58.33 mg/kg detected in the form of AZT phosphodiester 3 after 48 hr; type: functional
[25] = system: Mus musculus; assay: In Vivo detection in Mice plasma after oral administration of 58.33 mg/kg detected in the form of AZT phosphodiester 3 after 24 hr; type: functional, organism-based; parameters: dose 58.33 mg/kg; procedure, shortened: as §1
[26] = system: Mus musculus; assay: In Vivo detection in Mice plasma after oral administration of 58.33 mg/kg detected in the form of AZT 5`-P after 0.5 hr; type: functional, organism-based; parameters: dose 58.33 mg/kg
[27] = system: Mus musculus; assay: In Vivo detection in Mice plasma after oral administration of 58.33 mg/kg detected in the form of AZT 5`-P after 1 hr; type: functional, organism-based; parameters: dose 58.33 mg/kg
[28] = system: Mus musculus; assay: In Vivo detection in Mice brains after oral administration of 58.33 mg/kg detected in the form of AZT after 2 hr; type: functional
[29] = system: Mus musculus; assay: In Vivo detection in Mice plasma after oral administration of 58.33 mg/kg detected in the form of AZT 5`-P after 4 hr; type: functional, organism-based; parameters: dose 58.33 mg/kg
[30] = system: Mus musculus; assay: In Vivo detection in Mice plasma after oral administration of 58.33 mg/kg detected in the form of AZT 5`-P after 48 hr; type: functional, organism-based; parameters: dose 58.33 mg/kg
[31] = system: Mus musculus; assay: In Vivo detection in Mice plasma after oral administration of 58.33 mg/kg detected in the form of AZT after 48 hr; type: functional, organism-based; parameters: dose 58.33 mg/kg; procedure, shortened: as §1
[32] = system: Mus musculus; assay: In Vivo detection in Mice plasma after oral administration of 58.33 mg/kg detected in the form of AZT phosphodiester 2 after 1 hr; type: functional, organism-based; parameters: dose 58.33 mg/kg; procedure, shortened: as §1
[33] = system: Mus musculus; assay: In Vivo detection in Mice brains after oral administration of 58.33 mg/kg detected in the form of AZT 5`-P after 4 hr; type: functional
[34] = system: Mus musculus; assay: In Vivo detection in Mice brains after oral administration of 58.33 mg/kg detected in the form of AZT phosphodiester 3 after 24 hr; type: functional
[35] = system: Mus musculus; assay: In Vivo detection in Mice plasma after oral administration of 58.33 mg/kg detected in the form of AZT phosphodiester 2 after 24 hr; type: functional, organism-based; parameters: dose 58.33 mg/kg; procedure, shortened: as §1
[36] = system: Mus musculus; assay: In Vivo detection in Mice brains after oral administration of 58.33 mg/kg detected in the form of AZT phosphodiester 3 after 8 hr; type: functional
[37] = system: Mus musculus; assay: In Vivo detection of total AZT in Mice brains after oral administration of 58.33 mg/kg after 24 hr; type: functional; procedure, shortened: as §2
[38] = system: Mus musculus; assay: In Vivo detection of total AZT in Mice plasma after oral administration of 58.33 mg/kg after 4 hr; type: functional, organism-based; parameters: dose 58.33 mg/kg; procedure, shortened: as §1
[39] = system: Mus musculus; assay: In Vivo detection in Mice plasma after oral administration of 20 mg/kg detected in the form of AZT phosphodiester 2 after 0.5 hr; type: functional, organism-based; parameters: dose 20 mg/kg
[40] = system: Mus musculus; assay: In Vivo detection in Mice plasma after oral administration of 58.33 mg/kg detected in the form of AZT after 24 hr; type: functional, organism-based; parameters: dose 58.33 mg/kg

## Cc1cn([C@H]2C[C@H](N=[N+]=[N-])[C@@H](COP(=O)(O)OCCO[C@H]3O[C@H](CO)[C@@H](O)[C@H](O)[C@@H]3O)O2)c(=O)[nH]c1=O
[1]
  Plasma content: 0 nM ml-1
[2]
  Plasma content: 20 nM ml-1
[3]
  Brain content: 0.9 nmol/g
[4]
  Plasma content: 1.6 nM ml-1
[5]
  Plasma content: 26.8 nM ml-1
[6]
  Plasma content: 20.4 nM ml-1
[7]
  Plasma content: 17.9 nM ml-1
[8]
  Plasma content: 15 nM ml-1
[9]
  Plasma content: 5.7 nM ml-1
[10]
  Brain content: 1.2 nmol/g
[11]
  Brain content: 33.3 nmol/g
[12]
  Plasma content: 0 nM ml-1
[13]
  Brain content: 97.7 nmol/g
[14]
  Brain content: 1.9 nmol/g
[15]
  Brain content: 38.6 nM ml-1
[16]
  Brain content: 56.5 nmol/g
[17]
  Brain content: 5.2 nM ml-1

## CCCCCCCCCCCCCCCCOP(=O)(OCCO[C@H]1O[C@H](CO)[C@@H](O)[C@H](O)[C@@H]1O)OCC1OC(n2cc(C)c(=O)[nH]c2=O)CC1N=[N+]=[N-] (stereo not given in full)
[18]
  Brain content: 0 nM ml-1
[19]
  Plasma content: 1.3 nM ml-1
[20]
  Brain content: 2 nmol/g
[21]
  Plasma content: 28.5 nM ml-1
[22]
  Brain content: 122 nmol/g
[23]
  Brain content: 36.7 nmol/g
[24]
  Brain content: 0 nmol/g
[25]
  Plasma content: 0 nM ml-1
[26]
  Plasma content: 12.1 nM ml-1
[27]
  Plasma content: 12.7 nM ml-1
[28]
  Brain content: 2.9 nmol/g
[29]
  Plasma content: 3 nM ml-1
[30]
  Plasma content: 14.2 nM ml-1
[31]
  Plasma content: 0 nM ml-1
[32]
  Plasma content: 0 nM ml-1
[33]
  Brain content: 114 nmol/g
[34]
  Brain content: 0 nmol/g
[35]
  Plasma content: 0 nM ml-1
[36]
  Brain content: 0 nM ml-1
[37]
  Brain content: 87.9 nM ml-1
[38]
  Plasma content: 5.3 nM ml-1
[39]
  Plasma content: 0 nM ml-1
[40]
  Plasma content: 0 nM ml-1
